Results on one compound are retold here after ChEMBL document CHEMBL1800054, “Thiazolides as novel antiviral agents. 1. Inhibition of hepatitis B virus replication” (J Med Chem, 2011).

A value given as a limit tells only on which side of the number the result lay.

The nature of data set [1]: Cytotoxicity against human HepG2(2.2.15) cells after 24 hrs by neutral red dye uptake assay. In kind it is cell-based. As to conditions: HepG2(2.2.15) cells. The gist of the method: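 Confluent chronically HBV-producing 2.2.15 cultures given nine consecutive daily doses of compound; neutral red dye uptake read 24 hr after the last dose.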
The subject of data set [2] is Plasma. Description: Protein binding in human plasma. In kind it is ADME, cell-free.
Data set [3] deals with Plasma. Description: Metabolic stability in human plasma assessed as plasma esterase-induced compound deacetylation. It is filed as ADME, cell-free.
The test system of data set [4] is Hepatitis B virus. Description: Antiviral activity against Hepatitis B virus infected in human HepG2(2.2.15) cells assessed as decrease in intracellular viral DNA measured 24 hrs after last dose. Conditions: HepG2 2.2.15, 24 h. In kind it is functional, organism-based. The gist of the method: (§1)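 Confluent 2.2.15 cells (HepG2 line chronically producing HBV) in 96-well culture; nine consecutive daily doses of compound. HBV DNA (extracellular virion or intracellular replication intermediates) quantified by blot hybridization 24 hr after the last dose. Cytotoxicity measured by neutral red uptake 24 hr after the last dose.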

Data set [5] relates to Hepatitis B virus. As to the kind of experiment: Antiviral activity against Hepatitis B virus infected in human HepG2(2.2.15) cells assessed as decrease in extracellular viral DNA measured 24 hrs after last dose. As to conditions: HepG2 2.2.15, 24 h. In kind it is functional, organism-based. The gist of the method:
as §1

`CC(=O)Oc1ccccc1C(=O)Nc1ncc([N+](=O)[O-])s1` [NITAZOXANIDE]: the CC50 at 24 h in data set [1] was greater than 100000 nM. In addition, the PPB with Plasma [2] was greater than 95%. Besides, in the data set on Plasma [3], the t1/2 turned out to be 6 min. Further, the EC50 was 590 nM in the data set on Hepatitis B virus [4] and 120 nM in the data set with Hepatitis B virus [5].

Broadly, the CC50 is the concentration giving 50% cytotoxicity. Read a high CC50 as lower toxicity to the cells. What is called EC50 is the midpoint of the concentration-response curve.
